Experimental data from ChEMBL document CHEMBL3352380, “Development of benzo[d]oxazol-2(3H)-ones derivatives as novel inhibitors of Mycobacterium tuberculosis InhA” (Bioorg Med Chem, 2014).
Values after ≈ are worked out from the molar mass of the structure shown.

Columns and labels:
[1] = molecular target: T1, Enoyl-[acyl-carrier-protein] reductase [NADH] (Mycobacterium tuberculosis) (UniProt P9WGR1); assay: Inhibition of Mycobacterium tuberculosis recombinant His6-tagged InhA expressed in Escherichia coli BL21(DE3) using 2-trans-decenoyl-CoA as substrate at 10 uM incubated for 2 hrs prior to substrate addition by spectrophotometry
T1 sequence (whole entry): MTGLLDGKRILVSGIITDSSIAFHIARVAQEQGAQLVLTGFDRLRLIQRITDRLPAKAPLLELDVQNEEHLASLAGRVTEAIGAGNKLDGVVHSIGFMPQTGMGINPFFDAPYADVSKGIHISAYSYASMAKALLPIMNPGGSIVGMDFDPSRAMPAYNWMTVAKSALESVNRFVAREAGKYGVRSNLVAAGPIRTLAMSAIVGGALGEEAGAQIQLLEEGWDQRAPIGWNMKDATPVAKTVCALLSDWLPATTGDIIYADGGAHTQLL
Procedure, shortened: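 His6-InhA expressed in E. coli BL21(DE3) with 0.1 mM IPTG at 18 °C and purified on Ni-NTA. 70 nM enzyme pre-incubated 2 h with inhibitor at 10 µM in 30 mM PIPES, 150 mM NaCl, pH 6.8, 0.5% DMSO, 25 °C. Reaction started with DD-CoA plus NADH and followed at 340 nm. Initial velocity compared with a no-ligand control; triplicate.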

[2] = tested on: Mycobacterium tuberculosis; assay: Antimicrobial activity against Mycobacterium tuberculosis H37Rv ATCC 27294 after 28 days by two-fold agar dilution method; type: functional; conditions: H37Rv ATCC 27294, 672 h
Procedure, shortened: (§1)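 Two-fold serial dilutions in Middlebrook 7H11 agar with OADC supplement, final 50 to 0.78 µg/mL. Inoculum from fresh 7H11/OADC slants, adjusted to 1 mg/mL wet weight in 0.05% Tween 80 saline and diluted 10^-2 (~10^7 cfu/mL), spotted onto drug-containing agar tubes. Incubated at 37 °C; MIC is the lowest concentration inhibiting growth, read at 28 days.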

[3] = tested on: Mycobacterium tuberculosis; assay: Antimicrobial activity against Mycobacterium tuberculosis H37Rv ATCC 27294 after 28 days by two-fold agar dilution method in presence of verapamil; type: functional; conditions: H37Rv ATCC 27294, 672 h; procedure, shortened: as §1
[4] = tested on: Mycobacterium tuberculosis; assay: Antimicrobial activity against Mycobacterium tuberculosis H37Rv ATCC 27294 after 28 days by two-fold agar dilution method in presence of piperine; type: functional; conditions: H37Rv ATCC 27294, 672 h; procedure, shortened: as §1
[5] = Cytotoxicity against mouse RAW264.7 cells at 100 uM after 72 hrs by MTT assay; type: cell-based; conditions: read-out: INH
Procedure, shortened: (§2)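 RAW 264.7 macrophages exposed to compound for 72 h. Viability read as MTT conversion to formazan with a non-radioactive cell proliferation kit, reported as percentage growth inhibition.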

[6] = Cytotoxicity against mouse RAW264.7 cells at 50 uM after 72 hrs by MTT assay; type: cell-based; conditions: read-out: INH; procedure, shortened: as §2
[7] = molecular target: T2, Enoyl-[acyl-carrier-protein] reductase [NADH] (Mycobacterium tuberculosis, UniProt P9WGR1); assay: Inhibition of Mycobacterium tuberculosis recombinant His6-tagged InhA expressed in Escherichia coli BL21(DE3) using 2-trans-decenoyl-CoA as substrate incubated for 2 hrs prior to substrate addition by spectrophotometry
T2 sequence (P9WGR1 whole entry): T1 sequence (whole entry)

[8] = molecular target: T1, Enoyl-[acyl-carrier-protein] reductase [NADH] (Mycobacterium tuberculosis)

Compound | inhibition [1] [%] | MIC [2] [µM] | MIC [3] [µM] | MIC [4] [µM] | cytotoxicity at 72 h, 100 µM [5] [%] | cytotoxicity at 72 h, 50 µM [6] [%] | IC50 [7] [µM] | Tm [8] [°C]
O=C(Cn1c(=O)oc2cc([N+](=O)[O-])ccc21)Nc1ccccc1 | 46.1 | 79.8 (≈ 25 µg/mL) | 19.9 | 9.97 | 26.4 | 18 |  | 
O=C(Cn1c(=O)oc2cc(Cl)ccc21)NCc1cccs1 | 45.6 | 38.7 (≈ 12.5 µg/mL) | 9.64 | 9.64 | 53.6 | 20.3 |  | 
O=C(Cn1c(=O)oc2ccccc21)NCc1ccco1 | 30.1 | 22.9 (≈ 6.25 µg/mL) | 22.9 | 22.9 | 33.8 | 32.8 |  | 
O=C(Cn1c(=O)oc2ccccc21)Nc1cccc(Cl)c1 | 17 |  |  |  |  |  | > 25 | 
O=C(Cn1c(=O)oc2cc([N+](=O)[O-])ccc21)Nc1nc2ccccc2s1 | 60.8 | 33.8 (≈ 12.5 µg/mL) | 33.8 | 33.8 | 56.1 | 22.7 | 7.62 | 
O=C(Cn1c(=O)oc2ccccc21)Nc1ccc(Cl)c(Cl)c1 | 16.5 |  |  |  |  |  | > 25 | 
O=C(Cn1c(=O)oc2cc([N+](=O)[O-])ccc21)NCc1cccs1 | 35.7 | 18.8 (≈ 6.25 µg/mL) | 18.8 | 18.8 | 41 | 36.5 |  | 
O=C(Cn1c(=O)oc2ccccc21)NCc1ccccn1 | 42.2 | 88.2 (≈ 25 µg/mL) | 22.1 | 44.1 | 38.7 | 37.3 |  | 
O=C(Cn1c(=O)oc2cc(Cl)ccc21)Nc1cc(C(F)(F)F)ccc1Cl | 40.1 | 61.7 (≈ 25 µg/mL) | 15.4 | 15.4 | 12.1 | 1.61 |  | 
NNC(=O)c1ccncc1 [ISONIAZID] |  | 0.72 (≈ 0.0987 µg/mL) |  |  |  |  |  | 
O=C(Cn1c(=O)oc2cc(Cl)ccc21)Nc1ccccc1 | 28.2 | 82.6 (≈ 25 µg/mL) | 20.6 | 41.3 | 20.2 | 15.8 |  | 
O=C(Cn1c(=O)oc2cc(Cl)ccc21)Nc1nc2ccccc2s1 | 58.2 | 17.4 (≈ 6.25 µg/mL) | 8.68 | 17.4 | 52.5 | 38.7 | 8.9 | 
O=C(Cn1c(=O)oc2ccccc21)Nc1nc2ccc([N+](=O)[O-])cc2s1 | 45.1 | 33.8 (≈ 12.5 µg/mL) | 8.43 | 4.21 | 19.2 | 12.4 |  | 
O=C(Cn1c(=O)oc2ccccc21)Nc1ncc([N+](=O)[O-])s1 | 48.1 | 78 (≈ 25 µg/mL) | 39 | 19.5 | 44.6 | 25 |  | 
O=C(Cn1c(=O)oc2cc([N+](=O)[O-])ccc21)Nc1nc2ccc([N+](=O)[O-])cc2s1 | 51.7 | 15 (≈ 6.25 µg/mL) | 3.75 | 3.75 | 39 | 14.8 |  | 
O=C(Cn1c(=O)oc2cc([N+](=O)[O-])ccc21)NCc1ccco1 | 36.9 | 78.8 (≈ 25 µg/mL) | 39.4 | 39.4 | 60.1 | 26.8 |  | 
O=C(Cn1c(=O)oc2ccccc21)Nc1nc2ccccc2s1 | 42.1 | 19.2 (≈ 6.25 µg/mL) | 9.6 | 9.6 | 59.6 | 43.5 |  | 

Compound | inhibition [1] [%] | MIC [2] [µM] | MIC [3] [µM] | MIC [4] [µM] | cytotoxicity at 72 h, 100 µM [5] [%] | cytotoxicity at 72 h, 50 µM [6] [%] | IC50 [7] [µM] | Tm [8] [°C]
O=C(Cn1c(=O)oc2cc([N+](=O)[O-])ccc21)Nc1cc(C(F)(F)F)ccc1Cl | 32.2 | 60.1 (≈ 25 µg/mL) | 15 | 30.1 | 31.6 | 12.8 |  | 
O=C(Cn1c(=O)oc2ccccc21)Nc1cc(C(F)(F)F)ccc1Cl | 26.8 | 67.4 (≈ 25 µg/mL) | 33.7 | 16.9 | 15.4 | 12.3 |  | 
O=C(Cn1c(=O)oc2cc(Cl)ccc21)Nc1ncc([N+](=O)[O-])s1 | 72.6 | 17.6 (≈ 6.25 µg/mL) | 8.81 | 17.6 | 50.6 | 14.3 | 6.82 | 
O=C(Cn1c(=O)oc2cc(Cl)ccc21)Nc1nc2ccc([N+](=O)[O-])cc2s1 | 48.6 | 30.9 (≈ 12.5 µg/mL) | 7.72 | 7.72 | 14.2 | 12.5 |  | 
CO[C@H]1/C=C/O[C@@]2(C)Oc3c(C)c(O)c4c(O)c(c(/C=N/N5CCN(C)CC5)c(O)c4c3C2=O)NC(=O)/C(C)=C\C=C\[C@H](C)[C@H](O)[C@@H](C)[C@@H](O)[C@@H](C)[C@H](OC(C)=O)[C@@H]1C [RIFAMPIN] |  | 0.15 (≈ 0.123 µg/mL) |  |  |  |  |  | 
O=C(Cn1c(=O)oc2cc([N+](=O)[O-])ccc21)NCc1ccccn1 | 68.1 | 76.2 (≈ 25 µg/mL) | 38.1 | 9.51 | 33.4 | 21.8 | 8.23 | 
O=C(Cn1c(=O)oc2cc([N+](=O)[O-])ccc21)Nc1ncc([N+](=O)[O-])s1 | 82.4 | 17.1 (≈ 6.25 µg/mL) | 8.55 | 8.55 | 43.8 | 20.2 | 5.12 | 1.9
O=C(Cn1c(=O)oc2ccccc21)Nc1cc(Cl)ccc1Cl | 19.5 |  |  |  |  |  | 22.1 | 
O=C(Cn1c(=O)oc2ccccc21)Nc1ccccn1 | 26.1 | 46.4 (≈ 12.5 µg/mL) | 4.64 | 9.28 | 28.4 | 20.2 |  | 
O=C(Cn1c(=O)oc2cc(Cl)ccc21)Nc1ccccn1 | 51.6 | 82.3 (≈ 25 µg/mL) | 10.3 | 10.3 | 43.7 | 33 |  | 
O=C(Cn1c(=O)oc2cc([N+](=O)[O-])ccc21)Nc1ccccn1 | 15.6 | 39.8 (≈ 12.5 µg/mL) | 19.9 | 9.94 | 47.3 | 38.6 |  | 
CC[C@@H](CO)NCCN[C@@H](CC)CO [ETHAMBUTOL] |  | 7.64 (≈ 1.56 µg/mL) |  |  |  |  |  | 
O=C(Cn1c(=O)oc2ccccc21)Nc1ccccc1 | 32.4 | 46.6 (≈ 12.5 µg/mL) | 23.3 | 23.3 | 39.8 | 35.1 |  | 
O=C(Cn1c(=O)oc2cc(Cl)ccc21)NCc1ccco1 | 47.5 | 40.8 (≈ 12.5 µg/mL) | 20.4 | 10.2 | 50.3 | 27.8 |  | 
CC1COc2c(N3CCN(C)CC3)c(F)cc3c(=O)c(C(=O)O)cn1c23 (stereo not drawn) [OFLOXACIN] |  | 2.16 (≈ 0.781 µg/mL) |  |  |  |  |  | 
O=C(Cn1c(=O)oc2ccccc21)NCc1cccs1 | 26.1 | 21.7 (≈ 6.25 µg/mL) | 10.8 | 5.41 | 49.1 | 23.4 |  | 
O=C(Cn1c(=O)oc2cc(Cl)ccc21)NCc1ccccn1 | 43.1 | 39.3 (≈ 12.5 µg/mL) | 4.91 | 4.91 | 40 | 36.1 |  | 
